The test system of data set [1] is Mus musculus. Description: Antidepressant activity in pargyline-pretreated mouse assessed as potentiation of serotonin-induced tremor, head movements, abducted limbs and irritability at 25 mg/kg, po treated 1 hr prior to serotonin-challenge. Type of data set: functional, organism-based. Also noted: dose 25 mg/kg. A digest of the protocol: (§1)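 Mice received pargyline 40 mg/kg po, then the test drug po. They were challenged with 5-hydroxytryptophan 100 mg/kg ip either 1 or 4 hr later. Central responses were rated on the 1–3 scale (slight, moderate, marked). Three mice per dose.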

The subject of data set [2] is Mus musculus. Description: Antidepressant activity in pargyline-pretreated mouse assessed as potentiation of serotonin-induced tremor, head movements, abducted limbs and irritability at 50 mg/kg, po treated 1 hr prior to serotonin-challenge. The data set is classed as functional, organism-based. On the set-up: dose 50 mg/kg. A digest of the protocol:
as §1

The subject of data set [3] is Mus musculus. Description: Antidepressant activity in pargyline-pretreated mouse assessed as potentiation of serotonin-induced tremor, head movements, abducted limbs and irritability at 100 mg/kg, po treated 1 hr prior to serotonin-challenge. The data set is classed as functional, organism-based. On the set-up: dose 100 mg/kg. A digest of the protocol: as §1
In data set [4] the test system is Mus musculus. Kind of data set: Antidepressant activity in pargyline-pretreated mouse assessed as potentiation of serotonin-induced tremor, head movements, abducted limbs and irritability at 25 mg/kg, po treated 4 hrs prior to serotonin-challenge. Type of data set: functional, organism-based. On the set-up: dose 25 mg/kg. Put shortly: as §1
Data set [5] concerns Mus musculus. Description: Antidepressant activity in pargyline-pretreated mouse assessed as potentiation of serotonin-induced tremor, head movements, abducted limbs and irritability at 50 mg/kg, po treated 4 hrs prior to serotonin-challenge. The data set is classed as functional, organism-based. On the set-up: dose 50 mg/kg. Put shortly: as §1
Data set [6] deals with Mus musculus. Description: Antidepressant activity in pargyline-pretreated mouse assessed as potentiation of serotonin-induced tremor, head movements, abducted limbs and irritability at 100 mg/kg, po treated 4 hrs prior to serotonin-challenge. Type of data set: functional, organism-based. On the set-up: dose 100 mg/kg. Put shortly:
as §1

Data set [7] has as its system Mus musculus. Description: Antipsychotic activity in po dosed mouse assessed as change in methamphetamine-induced hyperactivity. The data set is classed as functional. A digest of the protocol:
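Mice were given test compound orally […] with a 4-hr pretreatment, then methamphetamine 3 mg/kg sc. Three mice were placed per photocell motor-activity chamber, with nine mice per dose. Photocell counts (mean ± SE) were compared with methamphetamine-treated controls and expressed as % change. Significance (p < 0.05) was tested by analysis of variance, then t test or Mann-Whitney U test.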

The subject of data set [8] is Mus musculus. Description: Antidepressant activity in pargyline-pretreated mouse assessed as potentiation of DL-DOPA-induced jumping, fighting and squeaking at 25 mg/kg, po treated 4 hrs prior to DL-DOPA-challenge. Also noted: dose 25 mg/kg. Type of data set: functional, organism-based. Put shortly:
(§2)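 Mice were pretreated with pargyline 40 mg/kg po, given the test drug po 4 hr before the challenge, then challenged with DL-Dopa 200 mg/kg. The motor response (motor activity, jumping, fighting, squeaking/irritability) was graded slight (1), moderate (2) or marked (3). Four mice per dose.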

The test system of data set [9] is Mus musculus. Kind of data set: Antidepressant activity in pargyline-pretreated mouse assessed as potentiation of DL-DOPA-induced jumping, fighting and squeaking at 100 mg/kg, po treated 4 hrs prior to DL-DOPA-challenge. The data set is classed as functional, organism-based. On the set-up: dose 100 mg/kg. A digest of the protocol:
as §2

Data set [10] in a line: Toxicity in ip dosed mouse. The note with it: in vivo. Type of data set: organism-based.
The nature of data set [11]: Toxicity in po dosed mouse. The data set is classed as organism-based. The note with it: in vivo.
The test system of data set [12] is Mus musculus. Description: Antipsychotic activity in mouse assessed as change in methamphetamine-induced hyperactivity at 50 mg/kg, po relative to control. Type of data set: functional. A digest of the protocol: (§3)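 Mice were premedicated po with the test compound, then given methamphetamine 3 mg/kg sc. Motor activity was counted in photocell chambers, three mice per chamber and nine per dose. Counts are mean ± SE, expressed as % change from methamphetamine-only controls. Analysis was ANOVA followed by t test or Mann-Whitney U, with p < 0.05.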

In data set [13] the test system is Mus musculus. Kind of data set: Antipsychotic activity in mouse assessed as change in methamphetamine-induced hyperactivity at 5 mg/kg, po relative to control. Type of data set: functional, organism-based. Also noted: dose 5 mg/kg. Put shortly: as §3
Data set [14] concerns Mus musculus. Kind of data set: Antidepressant activity in pargyline-pretreated mouse assessed as potentiation of DL-DOPA-induced jumping, fighting and squeaking at 5 mg/kg, po treated 4 hrs prior to DL-DOPA-challenge. Type of data set: functional, organism-based. Also noted: dose 5 mg/kg. A digest of the protocol:
as §2

The test system of data set [15] is Mus musculus. Kind of data set: Antidepressant activity in pargyline-pretreated mouse assessed as potentiation of DL-DOPA-induced jumping, fighting and squeaking at 10 mg/kg, po treated 4 hrs prior to DL-DOPA-challenge. Type of data set: functional, organism-based. Also noted: dose 10 mg/kg. Put shortly: as §2
Data set [16] relates to Mus musculus. Kind of data set: Antipsychotic activity in mouse assessed as change in methamphetamine-induced hyperactivity at 10 mg/kg, po relative to control. Type of data set: functional. A digest of the protocol: as §3
The subject of data set [17] is Mus musculus. Kind of data set: Antipsychotic activity in mouse assessed as change in methamphetamine-induced hyperactivity at 20 mg/kg, po relative to control. The data set is classed as functional. A digest of the protocol:
as §3

For data set [18], the system named is Mus musculus. Kind of data set: Antidepressant activity in pargyline-pretreated mouse assessed as potentiation of DL-DOPA-induced jumping, fighting and squeaking at 20 mg/kg, po treated 4 hrs prior to DL-DOPA-challenge. Type of data set: functional, organism-based. Also noted: dose 20 mg/kg. Put shortly: as §2

Activity calls are given as the source filed them. No cut-off for these calls is given here.

The record followed here is ChEMBL document CHEMBL3272328, “Novel analogs of tricyclic psychopharmacological agents” (J Med Chem, 1976).

For orientation: ED50 means the midpoint of the dose-response relation. The LD50 is the dose expected to kill half of the subjects tested. High values mean a less toxic substance, low ones a more toxic substance.

As for `CN(C)CCCN1c2ccccc2CCc2ccc(Cl)cc21` [CLOMIPRAMINE], the outcome in the data set with Mus musculus [1], in the data set with Mus musculus [2], in the data set with Mus musculus [3], with Mus musculus [4], with Mus musculus [5] and with Mus musculus [6] was Active. Moreover, in the data set with Mus musculus [7], the ED50 came to 5 mg/kg.
As for `CN1C2CCC1CC(=C1c3ccccc3CCc3ccccc31)C2`, the outcome with Mus musculus [8], in the data set with Mus musculus [1], in the data set with Mus musculus [2], in the data set on Mus musculus [4], in the data set on Mus musculus [5] and with Mus musculus [6] was inactive. The result in the data set with Mus musculus [13] was inactive. The outcome with Mus musculus [9] and in the data set on Mus musculus [3] was Active. Further, the LD50 in [10] turned out to be 30 mg/kg; in [11], 100 mg/kg. The Activity with Mus musculus [12] was found to be 14%.
`CN1CC2C(C1)C21c2ccccc2CCc2ccc(Cl)cc21` (stereo not given): the outcome in the data set with Mus musculus [8], in the data set with Mus musculus [9], in the data set with Mus musculus [3], in the data set on Mus musculus [4], in the data set with Mus musculus [5] and in the data set with Mus musculus [6] was Active. For the same compound, the result in the data set on Mus musculus [1], with Mus musculus [2] and with Mus musculus [13] was inactive. For the same compound, the Activity with Mus musculus [12] amounted to 29%.
Consider `CN(C)CCCN1c2ccccc2CCc2ccccc21` [IMIPRAMINE], for which the result in the data set with Mus musculus [14] and in the data set with Mus musculus [13] was inactive. The outcome in the data set on Mus musculus [15], with Mus musculus [8] and in the data set on Mus musculus [9] was Active. Also, the Activity with Mus musculus [16] amounted to 19%; in the data set on Mus musculus [17], 32%.
As for `CN(C)C1CCCCC(=C2c3ccccc3CCc3ccccc32)C1` (stereo not given), the result in the data set with Mus musculus [8] and in the data set on Mus musculus [9] was Active. The outcome with Mus musculus [1], with Mus musculus [2], with Mus musculus [3] and in the data set with Mus musculus [13] was inactive. Moreover, the Activity with Mus musculus [12] is reported as 11%.
`CN1C2CCC1CC(C1(O)c3ccccc3CCc3ccccc31)C2` (stereo not given): the outcome in the data set on Mus musculus [8] and in the data set on Mus musculus [9] was Active. Moreover, the Activity in the data set on Mus musculus [12] was determined as 11%. The result with Mus musculus [13] was inactive.
Take `CN(C)C1C=C(C2c3ccccc3C=Cc3ccccc32)CCC1` (stereo not given): the result in the data set with Mus musculus [14], in the data set with Mus musculus [1], with Mus musculus [4] and with Mus musculus [13] was inactive. Also, the result with Mus musculus [15], with Mus musculus [18], in the data set on Mus musculus [8], in the data set with Mus musculus [9], with Mus musculus [2] and in the data set on Mus musculus [3] was Active. Further, the outcome with Mus musculus [5] and with Mus musculus [6] was Active. The Activity in the data set on Mus musculus [12] is reported as 23%.
